Test results from the EternaBench riboswitch data.

Test system: MS2 coat protein
Assay: apparent Kd, MS2 coat protein; higher = weaker binding; RNA-MaP array; FMN 200 µM where present
How it was run: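 Stalled E. coli RNA polymerase produced the designs on Illumina sequencing-chip clusters. SNAP-549-labelled MS2 coat protein was added from 0.7 or 1.5 nM, doubling to 3 µM, without and then with constant ligand, in 100 mM Tris-HCl pH 7.5, 80 mM KCl, 4 mM MgCl2, BSA, DTT, yeast tRNA and Tween-20. The apparent Kd is the median of filtered per-cluster fits of green signal normalised to red-channel RNA signal and control-cluster median Fmax.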

[1] = designed as: OFF switch for flavin mononucleotide, no ligand
[2] = ligand present: flavin mononucleotide, designed as: OFF switch for flavin mononucleotide
[3] = designed as: ON switch for flavin mononucleotide, no ligand
[4] = ligand present: flavin mononucleotide, designed as: ON switch for flavin mononucleotide

| Sequence | apparent Kd [1] [nM] | apparent Kd [2] [nM] | apparent Kd [3] [nM] | apparent Kd [4] [nM] |
| --- | --- | --- | --- | --- |
| AUCCUGCGAGGAUAUACAUAAUUUUUUUCAUUUGGUUGCGAACAUGAGGAUCACCCAUGUAGAAGGUGCUUCAC | 66.7 | 62.5 | – | – |
| GGAUAGGACAGAGGAUAUACGUGCUAGAGAUACUAGCAAAUUUUCCUCACAUGAGGAUCACCCAUGUAGAAGGCUGUCCUAUCG | 24.6 | 511 | – | – |
| UUGGACGUCGUAGGAUAUGUGGGAUAUUCCUACAUGAGGAUCACCCAUGUUGACAUGGAAGAAGGACAGAAGGACGAUGUCCAU | – | – | 31.1 | 5.52 |
| GGGUACAUCGGAGGAUAUCAUGUAAAUACAUGAGGAUCACCCAUGUCGAUGGAGACAUCGAAGAUUGAGAAGGCCGAUGUACCG | – | – | 16.8 | 5.6 |
| CGCCAGUGAGGAUAUCCAUCUGGAUCAGACUAGAUCCUGAUGGAGAAGGCACAUGAGGAUCACCCAUGUCGGCG | 18.5 | 19.5 | – | – |
| UGUCGGAGCAGAGGAUAUUACAUGAGGAUCACCCAUGUAUGAACCACUAGCUGGAAACAGCAAUGUAAGAAGGCUGCUCCGACA | 7.43 | 51.8 | – | – |
| CGAGACCUCACAGGAUAUGCUGGACUUUGUCCAGCAGAAGGGUGAAAACAUGAGGAUCACCCAUGUAUGGUCUCCAAAUUUAAA | – | – | 182 | 13.6 |
| GGAGCUCCCAUUAACAUGAGGAUCACCCAUGUCAAAAGACAUGAGGAUAUGCUACCUAAUUGGUAGCAGAAGGCAUGGAGCUCC | – | – | 1160 | 81 |
| UAUAUGUCAGGAUAUUAGUUGUGGACGAAUAAGACUUCUGCUGAGAAGGGACAUGAGGAUCACCCAUGUUCCUC | 15.8 | 19.4 | – | – |
| AACAGGACAGGAUAUACAUGAGGAUCACCCAUGUGAGAAUUAAGUAGAUUACCACAAAGUAGAAGGGUCCUGGA | 50.4 | 87.2 | – | – |
| UUUAAUCGAAACAUGAGGAUCACCCAUGUGUUGUAAUUAACAUAGGAUAUUUGUAUACUUUUGUAAAAGAAGGAUGAUAAUACU | – | – | 17.1 | 13.6 |
| UAUGUAUUCGUAGGAUAUCCGUUAAAACCAUGUGGAGAAGGACGAACAUGAGGAUCACCCAUGUAUCAUGGUGUAGACAAUUUU | 55.5 | 321 | – | – |
| GGUGGACAUGAGGAUCACCCAUGUGAGGAUAUCGGCUGGCUACUCGCUGACGGCUGCUCGAGAAGGCGCAUUGU | 46.3 | 95.6 | – | – |
| UAGAUGGGAGGAUAUACAUAGAUACAGAUUCGUGUAGUGCUACAUGAGGAUCACCCAUGUAGAAGGCCCGUCUU | 16.2 | 71.9 | – | – |
| AACUCACAUGAGGAUCACCCAUGUGAGGAUAUAUUAUUAUGGCUGUUAUGCUGUAGUGGUAGAAGGCGCGUGAU | 33.2 | 28.7 | – | – |
| UGUUGUAUUACAGGAUAUCUAGUUUUUUUAUUUAGAGAAGGGUAUUCACAUGAGGAUCACCCAUGUAUAUACGAGGAAGUUGUG | – | – | 46.6 | 56.1 |
| UAUGCCUUUGUGAGGAUAUACUUUGUUUGGUCGUAGUAGAAGGCACAUGAGGAUCACCCAUGUAGAUUUUUGGU | 27.5 | 72.2 | – | – |
| AGCGUCGGCACAGGAUAUGAGAUGCCGGCAGACAUGAGGAUCACCCAUGUAAGCGACCCAGGCAGUCAGAAGGGUGAUCGACAA | – | – | 121 | 65 |
| UUUACUUACGAAGGAUAUGGUUACAUGAGGAUCACCCAUGUAUGUAUAUUGAUCUAGUAUUUUAACCAGAAGGUCGUGAUUUUU | 34.4 | 46.6 | – | – |
| UUUUAGUCAGGAUAUACAUGAGGAUCACCCAUGUAAAAUUUUAAUUUAAUUUUAAGGUGUAGAAGGGACAAUUC | 48 | 38.6 | – | – |
| CUCGUCUGGAAACGGAGCGGCCAACAUGAGGAUCACCCAUGUGAGGAUAUGCCUACUAAAAGUAGGCAGAAGGCGCACUUGGCA | 23.6 | 34.1 | – | – |
| GUGCCUUAUGAGAAGGCGAUCAUGAAACAUGAUCGAGGAUAUCAUGAAAACAUGAGGAUCACCCAUGUAUGGGUAUUAUGGUAC | – | – | 107 | 27.8 |
| UUGGUAUUUGUAGGAUAUCUGUCGCCACCGUGUGGAGAAGGACGAACAUGAGGAUCACCCAUGUAUCAUGGUGUGGGCUUUGCU | 302 | 317 | – | – |
| UUAAUCAUGUAGAAGGACGGAUAUUAAGAGUACGUAGGAUAUACAGCAGACAUGAGGAUCACCCAUGUGAACAUGGUACAUAGG | 180 | 55 | – | – |
| ACAAAUUAGUGAGGAUAUGCUUAAUUUAUAACUGCAGAAGGCACAUACCUCAAGACAUGAGGAUCACCCAUGUGGAAUAUAGAU | 25.4 | 62.8 | – | – |
| AGUGUGUGGCAGGAUAUGCGAUUUGUCGGUGUAGCAGAAGGGUCUACAUGAGGAUCACCCAUGUGUGCGGUUGA | 438 | 446 | – | – |
| AAAAUGUGAGGAUAUCACGGAGCUCCGCGUGACGGAGCUCCUGAGAAGGCACAUGAGGAUCACCCAUGUCCUGU | 51.3 | 316 | – | – |
| UAAUAAUAAUAAUAAUCCUGCAUACAUGAGGAUCACCCAUGUAAGGAUAUCGUCAGGAAUACUGACGAGAAGGUACAUAGCAGG | 15.8 | 19.3 | – | – |

| Sequence | apparent Kd [1] [nM] | apparent Kd [2] [nM] | apparent Kd [3] [nM] | apparent Kd [4] [nM] |
| --- | --- | --- | --- | --- |
| CUGACGGCGACGACAUUUCCAGAACCAGAAGGUGAAGUCAACAUGAGGAUCACCCAUGUCUAUAUCAAGGAUAUGGUAGUGGGC | – | – | 301 | 92.2 |
| UUUUUGUCAGGAUAUCGUGCAUACAACGAAAGUUCUAUGUGCGAGAAGGGACAUGAGGAUCACCCAUGUUACGG | 109 | 371 | – | – |
| AAAAAGCGAGGAUAUACAUAGCUAAGACGUGUGAGCGAAAAACAUGAGGAUCACCCAUGUAGAAGGCGCAAAAA | 18 | 17.9 | – | – |
| GAGCUCGAUGAGAAGGGUUACAUGAGGAUCACCCAUGUCGACCUUGGCGUAACAGGAUAUCACCGGGCUCAGUGCGUUGACCCA | 27.1 | 121 | – | – |
| AACUGACAUGAGGAUCACCCAUGUCAGGAUAUGACUUGAUAGAAAAAAAAAUAUCAUGUCAGAAGGGACAUGAA | 16.4 | 13.5 | – | – |
| GGAUUUUCUGAGGAUAUUGCAUCACCCGAUUUAUAAGAAGGCAGAACAUGAGGAUCACCCAUGUGGGUCUCCAG | 28.6 | 58 | – | – |
| UUGGACGUCGUAGGAUAUGUAGGAUAUUCCUACAUGAGGAUCACCCAUGUUGAAAUGGAAGAAGGACAGAAGGACGAUGUCCAU | – | – | 56.9 | 11.8 |
| GUAGCAUACUGAGGAUAUUCAUACCGGAAACGGACAUGAGGAUCACCCAUGUGGCGAAAGCCUUUGGAGAAGGCAGAAUGCUAC | – | – | 13.7 | 13.7 |
| UGUCCAUAGCAGAAGGACAUGAAUAAUCAUGAAAACAUGAGGAUCACCCAUGUAGGAUAUGCUAUGGACUAAGAGCGAAAGCUC | 28.6 | 430 | – | – |
| UAUAUAUAGUAAGGAUAUGUAUAUGUUUUAUAAACAGAAGGUACUGACAUGAGGAUCACCCAUGUUUUAGUGUGGGCAUGUAGA | 58.4 | 92 | – | – |
| UUUUAGUCAGGAUAUCGUUAAUUUAAUUGUUUGUAUUAGUUCGAGAAGGGACAUGAGGAUCACCCAUGUACUUU | 23.7 | 24.5 | – | – |
| AUGACAGGCAAAGCGCAACGGCAAACAUGAGGAUCACCCAUGUAGGAUAUGCUACACAAAGUGUAGCAGAAGGACAUACGACGA | 36.4 | 75.2 | – | – |
| ACGACAAAAGUCGAACGAUGUAGCAGAAGGACAUGAGGAUCACCCAUGUAAAAUGUAACAGCCAUGUAGGAUAUGCUACAUCGA | 31.4 | 288 | – | – |
| AAGCGAGGGACAGGAUAUGCGGCGGAACUCGCCGCAGAAGGGUCGACAUGAGGAUCACCCAUGUCCUUACGCUCCAAGUAGAGG | – | – | 181 | 451 |
| GAGAUGUGAGGAUAUCUAGACCGCGAAAGAGCCGCGGUCCGAGAGAAGGCACAUGAGGAUCACCCAUGUGAUGA | 46.9 | 119 | – | – |
| AUUAUGACCGAGUUAUAACUCUAAACAUGAGGAUCACCCAUGUAGGAUAUCAGCACGAUAAGUGCUGAGAAGGACAUCUCGGUC | 16.4 | 18.1 | – | – |
| GUCAGCUCGUGAGGAUAUACAACACUCCUUCGGCAGUGUAUUAAGAUCACAUGAGGAUCACCCAUGUAGAAGGCACGAGCUGAU | 14.8 | 201 | – | – |
| CCGCCAUAAGUCAGGAUAUUCUUUAAGUUGUUGGAGAAGAAGGGACAUGAGGAUCACCCAUGUAAUAGGCCUCA | 842 | 598 | – | – |
| UGAUCUUACAUGAGGAUCACCCAUGUAGACCAGUAACUAACCAGAAGGCACGUAGAGUAAAACAGUGAGGAUAUGGAUGACAUA | – | – | 6.66 | 5.5 |
| GUCAGCUCGUGAGGAUAUACAUGUGCUGGAGACAGCACUAUUGUGUUCACAUGAGGAUCACCCAUGUAGAAGGCACGAGCUGAU | 18.3 | 85.5 | – | – |
| UAAGCCGGGUCUGCAUGAGCUUACAUGAGGAUCACCCAUGUAAGAAGGGACGCUACGUUAUAGUGUCAGGAUAUUGCGAACGGG | 5.15 | 5.66 | – | – |
| UAGUAUAAGGGCAUUAAACAUGAGGAUCACCCAUGUACGUUAGAGGAUAUGCAUUUCAGUUGAGAGUAGAAGGUUAGAGAAGGG | 45.1 | 47.4 | – | – |
| UGGUCAUCAUCAGGAUAUUAACAUGGGCUACAUUAAGAAGGGAUAGUGAGAUAGGAACUGAAACAUGAGGAUCACCCAUGUUGU | – | – | 96.9 | 44.2 |
| AUCAGCUCGUGAGGAUAUACAACACUGCUUCGGCAGUGUAUUAAGAUCACAUGAGGAUCACCCAUGUAGAAGGCACGAGCUGAU | 13.5 | 278 | – | – |
| GGUCGUAAGGAGAAGGGCUACUGGUUGAAACCUGCGGCCUCUGGAACAUGAGGAUCACCCAUGUAGCAGGAUAUCCUUGCGUGA | 188 | 45.3 | – | – |
| UUCCUCGAAGGAUAUUCGACUAGGUACAUGAGGAUCACCCAUGUCAUGAGCCCAAUAGGCGAAGAAGGUCGAGUGU | 23.5 | 34.6 | – | – |
| GUCCGGAGGGAGAAGGGCUAGGAGGUCCAGCUUAUGUGUGUUGCAACAUGAGGAUCACCCAUGUAGCAGGAUAUCCCUUUUACA | 47 | 233 | – | – |
